ADAM10 inh: inhibitors of human ADAM10. recombinant ADAM10, EDANS/DABCYL FRET peptide cleavage, 3 h. inhibition, % at 7 µM. hit rate 0.62% among 370,000;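 active = inhibition above a per-campaign cutoff equal to the mean of compounds falling between control-based bounds plus 3 SD, cut at about 20% in these data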
CendR NRP1 mod: modulators of CendR peptide binding to human neuropilin-1. FAM-RPARPAR peptide binding to NRP-1, fluorescence polarization. O14786. hit rate 0.85% among 360,000. inhibition, % at 25 µM;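 active = inhibition or corrected inhibition above about 18%, plus a signal ratio from 0.5 to 1.5, limit read from the data, passing the limit was not always enough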
FAS TE block: FAS thioesterase (human) inhibition; P49327; recombinant FAS-TE, OMFH fluorogenic substrate, fluorescence endpoint; inhibition, % at 15 µM; hit rate 0.67% among 360,000;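 active = compounds whose normalised, plate-corrected inhibition of enzyme fluorescence in the single-dose primary screen is 50% or more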
Target sequence (P49327 whole entry, looked up): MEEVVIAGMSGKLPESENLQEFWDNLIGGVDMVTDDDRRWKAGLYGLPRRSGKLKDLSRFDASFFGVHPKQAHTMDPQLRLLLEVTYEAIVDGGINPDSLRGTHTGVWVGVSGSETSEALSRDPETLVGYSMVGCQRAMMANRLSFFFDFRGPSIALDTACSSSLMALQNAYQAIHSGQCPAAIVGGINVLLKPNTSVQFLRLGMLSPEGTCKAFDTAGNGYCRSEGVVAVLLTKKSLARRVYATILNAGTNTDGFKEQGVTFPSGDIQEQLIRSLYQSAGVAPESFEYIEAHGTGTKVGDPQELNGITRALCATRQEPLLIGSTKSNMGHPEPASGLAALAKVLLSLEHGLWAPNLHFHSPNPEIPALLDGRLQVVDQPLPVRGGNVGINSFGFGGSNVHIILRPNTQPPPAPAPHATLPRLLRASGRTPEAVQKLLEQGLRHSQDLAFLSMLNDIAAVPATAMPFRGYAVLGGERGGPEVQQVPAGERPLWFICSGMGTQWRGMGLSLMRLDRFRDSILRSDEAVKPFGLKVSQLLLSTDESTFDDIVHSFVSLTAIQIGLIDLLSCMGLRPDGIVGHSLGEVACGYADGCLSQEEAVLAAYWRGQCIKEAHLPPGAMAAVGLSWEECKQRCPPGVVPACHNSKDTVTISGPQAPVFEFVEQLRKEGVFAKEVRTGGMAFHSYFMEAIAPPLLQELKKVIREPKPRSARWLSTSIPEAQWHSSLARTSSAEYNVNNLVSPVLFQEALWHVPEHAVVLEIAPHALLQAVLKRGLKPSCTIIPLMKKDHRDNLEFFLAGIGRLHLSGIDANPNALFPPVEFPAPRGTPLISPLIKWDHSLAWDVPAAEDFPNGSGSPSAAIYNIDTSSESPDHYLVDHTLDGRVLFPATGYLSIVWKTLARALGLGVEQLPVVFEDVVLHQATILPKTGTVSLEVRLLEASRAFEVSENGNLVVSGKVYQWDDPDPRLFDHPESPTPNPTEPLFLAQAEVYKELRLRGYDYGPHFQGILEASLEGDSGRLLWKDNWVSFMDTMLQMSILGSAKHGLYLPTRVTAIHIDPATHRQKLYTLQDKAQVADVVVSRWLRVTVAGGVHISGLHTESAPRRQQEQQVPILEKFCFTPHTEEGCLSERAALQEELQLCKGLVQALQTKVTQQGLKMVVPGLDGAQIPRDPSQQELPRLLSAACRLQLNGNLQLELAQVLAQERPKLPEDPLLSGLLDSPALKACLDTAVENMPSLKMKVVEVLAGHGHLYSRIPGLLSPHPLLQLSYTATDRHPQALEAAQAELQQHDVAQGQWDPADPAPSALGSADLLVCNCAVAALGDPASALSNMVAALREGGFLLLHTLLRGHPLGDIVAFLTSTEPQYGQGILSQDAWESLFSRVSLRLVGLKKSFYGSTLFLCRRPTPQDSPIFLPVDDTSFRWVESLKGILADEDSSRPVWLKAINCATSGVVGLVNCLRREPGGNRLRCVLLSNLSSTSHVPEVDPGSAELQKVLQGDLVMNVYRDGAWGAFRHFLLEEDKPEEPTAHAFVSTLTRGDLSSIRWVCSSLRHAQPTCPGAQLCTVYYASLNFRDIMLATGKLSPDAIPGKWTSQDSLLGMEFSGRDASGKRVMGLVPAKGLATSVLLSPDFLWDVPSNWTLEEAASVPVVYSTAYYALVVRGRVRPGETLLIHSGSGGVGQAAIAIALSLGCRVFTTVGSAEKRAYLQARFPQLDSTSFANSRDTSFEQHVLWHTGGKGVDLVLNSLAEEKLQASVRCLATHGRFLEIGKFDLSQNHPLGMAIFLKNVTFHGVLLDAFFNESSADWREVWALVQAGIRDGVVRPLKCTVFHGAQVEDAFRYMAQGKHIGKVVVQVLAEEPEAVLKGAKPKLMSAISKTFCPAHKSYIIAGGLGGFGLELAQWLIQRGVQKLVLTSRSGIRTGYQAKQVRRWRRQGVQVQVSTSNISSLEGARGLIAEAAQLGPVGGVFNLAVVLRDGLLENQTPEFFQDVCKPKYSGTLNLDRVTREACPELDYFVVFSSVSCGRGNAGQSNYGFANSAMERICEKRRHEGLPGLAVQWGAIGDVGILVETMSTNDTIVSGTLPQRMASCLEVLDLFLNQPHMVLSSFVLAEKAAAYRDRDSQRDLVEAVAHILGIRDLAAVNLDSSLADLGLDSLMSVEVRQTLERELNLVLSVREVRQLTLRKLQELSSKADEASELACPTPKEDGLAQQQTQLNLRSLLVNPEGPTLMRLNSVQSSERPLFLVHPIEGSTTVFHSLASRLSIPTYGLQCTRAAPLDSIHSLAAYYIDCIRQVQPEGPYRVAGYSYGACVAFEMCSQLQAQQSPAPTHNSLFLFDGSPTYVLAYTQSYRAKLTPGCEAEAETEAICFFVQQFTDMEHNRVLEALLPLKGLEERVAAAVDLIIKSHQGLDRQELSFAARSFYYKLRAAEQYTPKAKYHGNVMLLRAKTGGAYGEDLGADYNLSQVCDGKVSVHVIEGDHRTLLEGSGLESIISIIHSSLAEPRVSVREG
CaV13 FRET inh: Primary screen for inhibitors of IQ motif and Ca2+-dependent inactivation inhibitor domain binding in CACNA1D, Förster resonance energy transfer in living cells, …; AID 743397; inhibition, % at 12.3 µM; HEK cells, CFP/YFP FRET ICDI-IQ, plate reader, 10 min; percent FRET-ratio fall versus neutral wells; hit rate 0.098% among 340,000;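 active = mean replicate inhibition of at least 30% and at least 1% of replicates passing that level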
Arrestin-AP2 inh: inhibitors of human beta-arrestin and AP2 interaction. FITC-arrestin peptide / GST-AP2 beads, flow cytometry; AP2 beta2 appendage carries R879A mutation. inhibition, % at 10 µM. hit rate 0.31% among 340,000. AID 504490;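 active = inhibition above a set limit, near 3 SD of compounds lacking own fluorescence, cut at about 54% in these data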
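system = GST-tagged AP2 beta2-adaptin appendage (R879A) on 4 µm glutathione beads | reagent = FITC-labelled arrestin peptide probe, 50 nM final | schedule = compound with beads 12 min RT, then probe 1 h RT | signal = HyperCyt-sampled flow cytometry, FL1 channel, ex 488/em 535 nm | read-out = percent response from loss of bead-bound FITC fluorescence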
ADAM17 inh: inhibits human ADAM17; recombinant ADAM17, EDANS/DABCYL FRET peptide cleavage; hit rate 0.83% among 370,000; AID 720648; inhibition, % at 6.95 µM;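 active = inhibition above the mean of compounds lying between control limits plus 3 SD, set per campaign, cut at about 8.5% in these data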
Large screens that a line does not name were inactive. Shown are actives, neighbours in structure and some others; about 2.9% of the full set was active somewhere.

CSCCC(c1nc2ccccc2[nH]1)n1c(/C=C/c2ccc(Cl)cc2)nc2ccccc21 (stereo not given)	none (no result: CendR NRP1 mod, FAS TE block, Arrestin-AP2 inh)
COC(=O)CSc1nnc(-c2c[nH]c3ccccc23)o1	none
Cc1ccc(Sc2cc(NCCCO)c([N+](=O)[O-])c3nonc23)cc1	none
CCc1cc(C(=O)N(CC)CC(=O)Nc2ccc(OC)cc2)sc1C	none
Cc1cc(NC(=O)/C=C/c2cccc(F)c2)n(-c2nc3ccccc3[nH]2)n1	none
CCNC(=O)c1cc2c(=O)n3cccc(C)c3nc2n(Cc2ccc(C)cc2)c1=N	CaV13 FRET inh 55
C=CCC[C@H](Cc1ccc(F)cc1)C(=O)OC[C@H](Cc1c[nH]c2ccccc12)NC(=O)[C@@H](CC=C)CC(=O)NCCO	ADAM10 inh 26
CSc1ccccc1C(=O)Nc1cc(C)cc(C)c1	none
COc1ccccc1Oc1ccc(S(=O)(=O)N2CCOCC2)cc1S(=O)(=O)N1CCOCC1	CendR NRP1 mod 27 (no result: CaV13 FRET inh)
O=C(NCc1ccccc1)C(c1ccc(F)cc1)N(C(=O)c1csnn1)c1ccccc1 (stereo not given)	none
O=S(=O)(c1ccc(Br)s1)N1CCC(c2nc3ccccc3o2)CC1	none (no result: CendR NRP1 mod, FAS TE block, CaV13 FRET inh, Arrestin-AP2 inh)
CCNC(=O)/C(C#N)=C/c1c(N2CCN(C)CC2)nc2c(C)cccn2c1=O	none
Cc1ccc2c(CC(=O)NCC3(N4CCOCC4)CCCCC3)coc2c1C	none
COC(CNC(=O)[C@H](Cc1c[nH]c2ccccc12)NC1(C(=O)NCc2ccccc2)CCCCC1)OC	none (no result: CendR NRP1 mod, FAS TE block, CaV13 FRET inh, Arrestin-AP2 inh)
CN1C(=O)[C@H]2[C@@H](/C=C/c3ccccc3)N3C(=O)CN(Cc4ccccn4)C(=O)[C@@]3(Cc3ccccc3)[C@H]2C1=O	CendR NRP1 mod 29
COc1ccc(C2NC(=O)c3ccccc3O2)cc1OC (stereo not given)	none (no result: CaV13 FRET inh)
O=C(Nc1nnc([C@H]2C[C@H](O)[C@@H](CO)O2)s1)Nc1ccc(F)cc1F	none (no result: Arrestin-AP2 inh)
Cc1cccc([C@@H]2[C@@H]3C(=O)N(Cc4ccccc4)C(=O)[C@@H]3[C@]3(C)C(=O)N(c4ccc(C(F)(F)F)cc4)C(=O)N23)c1	FAS TE block 81.3 (no result: ADAM10 inh, CaV13 FRET inh, ADAM17 inh)
COC(=O)C1CN(Cc2ccc(Cl)cc2)CCS(=O)(=O)N1Cc1cn(Cc2ccc(C)cc2)nn1 (stereo not given)	none (no result: CendR NRP1 mod, FAS TE block, CaV13 FRET inh, Arrestin-AP2 inh)
CCN(C[C@H]1N[C@@](Cc2ccccc2)(C(=O)OC)[C@H]2C(=O)N(C)C(=O)[C@@H]12)S(=O)(=O)c1ccccc1	none
COc1ccc(CCNC(=O)c2nnn(CC(=O)Nc3ccccc3C)c2N)cc1OC	CendR NRP1 mod 28
Cc1ccccc1CNC(=O)c1ccc(Cl)c([N+](=O)[O-])c1	none
Cn1c(CNC(=O)c2ccccc2F)nnc1SCC(=O)c1ccccc1	CendR NRP1 mod 27 (no result: CaV13 FRET inh)
CCOC(=O)c1cc2c(ccn2C)n1Cc1ccc(C#N)cc1	none
CSc1ccc(Cn2c(C)c(C(=O)NCc3cccc(Cl)c3)sc2=O)cc1	CaV13 FRET inh 42 (no result: Arrestin-AP2 inh)
CC1(C(=O)NCc2ccccc2)CSCC(=O)N1Cc1cccc(F)c1 (stereo not given)	none (no result: FAS TE block, Arrestin-AP2 inh)
O=C(NC(c1ccc(Cl)cc1)c1c(O)ccc2ccccc12)c1ccccc1 (stereo not given)	none
CCCc1nc2sc3c(c2c(=O)n1N)CCC3	none (no result: CaV13 FRET inh)
CCCCCn1c(SCC(=O)c2ccccc2)nc2cc(C(=O)NCC3CCCO3)ccc2c1=O (stereo not given)	none
CN(C)S(=O)(=O)c1cccc(NC(=O)CN2C(=O)NC(Cc3c[nH]c4ccccc34)C2=O)c1 (stereo not given)	none
CC1(c2nnnn2-c2ccc3c(c2)OCCO3)CCC(=O)N1CCOc1ccccc1 (stereo not given)	none (no result: Arrestin-AP2 inh)
COc1ccc2c(-c3ccccc3)cc(SC(C)C(N)=O)nc2c1 (stereo not given)	CendR NRP1 mod 29
O=[N+]([O-])c1ccccc1N/N=C/c1c[nH]c2ccccc12	none
Cc1ccc(S(=O)(=O)N/N=C\c2cn(CC(N)=O)c3ccccc23)cc1C	CendR NRP1 mod 25
CCCCn1c(CCCNC(=O)c2ccco2)nc2ccccc21	CendR NRP1 mod 22
Cc1ccccc1C(=O)N[C@H](C(=O)N1CCC[C@H]1C(=O)NCCc1ccccc1Cl)C(C)C	none (no result: CendR NRP1 mod, FAS TE block, Arrestin-AP2 inh)
O=C(c1ccc(S(=O)(=O)Cc2ccccc2Cl)c([N+](=O)[O-])c1)N1CCOCC1	CendR NRP1 mod 17
Cn1c(=O)[nH]c2c(Br)nccc21	none (no result: CendR NRP1 mod, FAS TE block, CaV13 FRET inh, Arrestin-AP2 inh)
COc1cc(/C=C2/SC(=S)NC2=O)ccc1OS(=O)(=O)c1ccc(C)cc1	FAS TE block 57 (no result: ADAM10 inh, CaV13 FRET inh, ADAM17 inh)
O=C(CN1C(=O)NC2(CCCC2)C1=O)OCCOc1ccc(Cl)cc1Cl	none
Cc1ccccc1OCc1nnc(SCC(=O)Nc2ccc3c(c2)OCO3)n1C	none
Cc1cccc2sc(NNC(=O)c3ccc(S(=O)(=O)N4CCCC(C)C4)cc3)nc12 (stereo not given)	CaV13 FRET inh 42.7
COC(=O)c1c(NC(=O)CN(c2ccccc2)S(C)(=O)=O)sc2c1CCCC2	CendR NRP1 mod 27
C#CCOCCOCCOCCNc1nc(N2CCN(C(=O)CCCCCCCCCCNC(=O)Cn3cc(CCCCCN)nn3)CC2)nc(N2CCN(C(=O)CCCCCCCCCCNC(=O)[C@@H](CCC(=O)O)n3cc(CCCCCN)nn3)CC2)n1	CendR NRP1 mod 20.7 (no result: ADAM10 inh, CaV13 FRET inh, ADAM17 inh)
Cc1ccc(N=CC2=C(O)CC(C)(C)CC2=O)nc1	CendR NRP1 mod 24
COc1ccc(C2c3ccc(O)cc3Oc3ncn4nc(-c5ccccn5)nc4c32)cc1 (stereo not given)	CaV13 FRET inh 54
O=C(NCC1CC1)C1(S(=O)(=O)c2ccccc2)CC=CC1	CendR NRP1 mod 21
CCOC(=O)[C@]12CCCC=C1N(CCC1=CCCCC1)C(=O)[C@H](CC(=O)NCC13CC4CC(CC(C4)C1)C3)C2	CendR NRP1 mod 21.9 (no result: FAS TE block, Arrestin-AP2 inh)
Cc1sc2ncnc(N3CCC(C(=O)N(C)CC(=O)Nc4cccc(F)c4)CC3)c2c1C	none (no result: Arrestin-AP2 inh)
Cc1cccc(CCN2CCN=C2Nc2ccccc2)c1	CendR NRP1 mod 27
O=C(CSc1nnc(-c2cccnc2)n1-c1ccc(Cl)cc1)Nc1cccc2ccccc12	none (no result: CendR NRP1 mod, FAS TE block, CaV13 FRET inh, Arrestin-AP2 inh)
CCCOc1ccc(/C(O)=C2/C(=O)C(=O)N(CCCOC)C2c2cccnc2)cc1 (stereo not given)	CendR NRP1 mod 28 (no result: CaV13 FRET inh)
C[C@@]12C(=O)Nc3ccc(Cl)cc3C(=O)N1[C@H]1c3ccccc3OC[C@@H]1[C@@H]2c1ccccc1	FAS TE block 82.8 (no result: ADAM10 inh, CaV13 FRET inh, ADAM17 inh)
Oc1ccc(/C=N/NC(=S)Nc2cccnc2)cc1	CendR NRP1 mod 23.2
Cc1ccccc1CS(=O)(=O)c1ccc(C(=O)N2CCOCC2)cc1[N+](=O)[O-]	none
O=C(Nc1cccc(S(=O)(=O)Nc2ccc(Cl)cc2)c1)c1ccc(Cl)nc1	ADAM10 inh 31
O=c1oc2c(CN3CCCCC3)c(O)ccc2cc1-c1nc2ccccc2[nH]1	CaV13 FRET inh 34.7
COC1=CC(=O)c2nc(Cl)ccc2C1=O	CendR NRP1 mod 26 (no result: Arrestin-AP2 inh)
CCC(C)CNC(=O)CSc1nnc(-c2cccnc2)n1C1CCCCC1 (stereo not given)	none (no result: CendR NRP1 mod, FAS TE block, CaV13 FRET inh, Arrestin-AP2 inh)
CC(=O)c1cccc(NC(=O)CCC(=O)c2ccc(F)cc2)c1	none
N/C(=N\S(=O)(=O)c1cc(C(F)(F)F)cc(C(F)(F)F)c1)c1ccncc1	none
C[C@@H]1CN([C@H](C)CO)C(=O)c2cc(Br)cnc2O[C@@H]1CN(C)C(=O)C1CCOCC1	none (no result: Arrestin-AP2 inh)

Screens from PubChem.
